{
  "source": "ChEMBL document CHEMBL4346667",
  "about": "(Eur J Med Chem, 2019)",
  "format_in_all_cases": "functional",
  "key": {"MCF7 [1]": {"tested_on": "MCF7", "assay": "Induction of apoptosis in human MCF7 cells assessed as necrotic cells at 50 uM after 24 hrs by Annexin V-FITC/propidium iodide staining-based flow cytometric analysis (reference value: 0.2%)"}, "MCF7 [2]": {"tested_on": "MCF7", "assay": "Induction of apoptosis in human MCF7 cells assessed as early apoptotic cells at 10 uM after 6 hrs by Annexin V-FITC/propidium iodide staining-based flow cytometric analysis (reference value: 2%)", "in_short": "(§1)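 Log-phase cells seeded in 6-well plates and treated after adhesion; incubated in cycles of 6 h on/6 h off up to 48 h. Collected after PBS washes and trypsin, resuspended in Ca2+-enriched binding buffer. Stained with annexin V (1 µg/mL) plus PI (0.5 µg/mL) 15 min in the dark at room temperature. 10,000 events, FL1 vs FL2. At least three repeats.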"}, "MCF7 [3]": {"tested_on": "MCF7", "assay": "Induction of apoptosis in human MCF7 cells assessed as late apoptotic cells at 1 uM after 24 hrs by Annexin V-FITC/propidium iodide staining-based flow cytometric analysis (reference value: 5.6%)", "in_short": "as §1"}, "MCF7 [4]": {"tested_on": "MCF7", "assay": "Induction of apoptosis in human MCF7 cells assessed as viable cells at 25 uM after 6 hrs by Annexin V-FITC/propidium iodide staining-based flow cytometric analysis (reference value: 92.8%)", "conditions": "MCF7, 6 h, read-out: Activity"}, "MCF7 [5]": {"tested_on": "MCF7", "assay": "Induction of apoptosis in human MCF7 cells assessed as late apoptotic cells at 25 uM after 24 hrs by Annexin V-FITC/propidium iodide staining-based flow cytometric analysis (reference value: 5.6%)", "in_short": "as §1"}, "MCF7 [6]": {"tested_on": "MCF7", "assay": "Induction of apoptosis in human MCF7 cells assessed as viable cells at 10 uM after 48 hrs by Annexin V-FITC/propidium iodide staining-based flow cytometric analysis (reference value: 87.9%)", "conditions": "MCF7, 48 h, read-out: Activity"}, "MCF7 [7]": {"tested_on": "MCF7", "assay": "Induction of apoptosis in human MCF7 cells assessed as late apoptotic cells at 10 uM after 24 hrs by Annexin V-FITC/propidium iodide staining-based flow cytometric analysis (reference value: 5.6%)", "in_short": "as §1"}, "MCF7 [8]": {"tested_on": "MCF7", "assay": "Antitumor activity against human MCF7 cells xenografted in BALB/c nude mouse assessed as tumor weight at 40 mg/kg administered for a week", "in_short": "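Male BALB/c nude mice, 4 weeks old, 15-20 g. Log-phase MCF-7 cells in DMEM, 0.1 mL of 1×10^6 cells/mL, injected subcutaneously into the hind leg. Calipers twice weekly; at about 90 mm3, groups of 5. Vehicle was isotonic saline plus 0.005% DMSO. Injected at 40 mg/kg for a week; tumour volume recorded daily.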"}, "MCF7 [9]": {"tested_on": "MCF7", "assay": "Induction of apoptosis in human MCF7 cells assessed as viable cells at 1 uM after 24 hrs by Annexin V-FITC/propidium iodide staining-based flow cytometric analysis (reference value: 92.1%)", "conditions": "MCF7, 24 h, read-out: Activity"}, "MCF7 [10]": {"tested_on": "MCF7", "assay": "Induction of apoptosis in human MCF7 cells assessed as late apoptotic cells at 25 uM after 48 hrs by Annexin V-FITC/propidium iodide staining-based flow cytometric analysis (reference value: 2.8%)", "in_short": "as §1"}, "MCF7 [11]": {"tested_on": "MCF7", "assay": "Induction of apoptosis in human MCF7 cells assessed as late apoptotic cells at 25 uM after 6 hrs by Annexin V-FITC/propidium iodide staining-based flow cytometric analysis (reference value: 4.7%)", "in_short": "as §1"}, "MCF7 [12]": {"tested_on": "MCF7", "assay": "Induction of apoptosis in human MCF7 cells assessed as late apoptotic cells at 10 uM after 6 hrs by Annexin V-FITC/propidium iodide staining-based flow cytometric analysis (reference value: 4.7%)", "in_short": "as §1"}, "MCF7 [13]": {"tested_on": "MCF7", "assay": "Induction of apoptosis in human MCF7 cells assessed as necrotic cells at 25 uM after 24 hrs by Annexin V-FITC/propidium iodide staining-based flow cytometric analysis (reference value: 0.2%)"}, "MCF7 [14]": {"tested_on": "MCF7", "assay": "Induction of apoptosis in human MCF7 cells assessed as early apoptotic cells at 10 uM after 48 hrs by Annexin V-FITC/propidium iodide staining-based flow cytometric analysis (reference value: 9.1%)", "in_short": "as §1"}, "MCF7 [15]": {"tested_on": "MCF7", "assay": "Induction of apoptosis in human MCF7 cells assessed as early apoptotic cells at 5 uM after 24 hrs by Annexin V-FITC/propidium iodide staining-based flow cytometric analysis (reference value: 2.1%)", "in_short": "as §1"}, "MCF7 [16]": {"tested_on": "MCF7", "assay": "Induction of apoptosis in human MCF7 cells assessed as early apoptotic cells at 25 uM after 6 hrs by Annexin V-FITC/propidium iodide staining-based flow cytometric analysis (reference value: 2%)", "in_short": "as §1"}, "MCF7 [17]": {"tested_on": "MCF7", "assay": "Induction of apoptosis in human MCF7 cells assessed as early apoptotic cells at 25 uM after 24 hrs by Annexin V-FITC/propidium iodide staining-based flow cytometric analysis (reference value: 2.1%)", "in_short": "as §1"}, "MCF7 [18]": {"tested_on": "MCF7", "assay": "Cell cycle arrest in human MCF7 cells assessed as accumulation of cells at G2/M phase at 10 uM up to 48 hrs by propidium iodide double staining based flow cytometric analysis"}, "MCF7 [19]": {"tested_on": "MCF7", "assay": "Induction of apoptosis in human MCF7 cells assessed as necrotic cells at 5 uM after 24 hrs by Annexin V-FITC/propidium iodide staining-based flow cytometric analysis (reference value: 0.1%)"}, "MCF7 [20]": {"tested_on": "MCF7", "assay": "Induction of apoptosis in human MCF7 cells assessed as late apoptotic cells at 5 uM after 6 hrs by Annexin V-FITC/propidium iodide staining-based flow cytometric analysis (reference value: 4.7%)", "in_short": "as §1"}, "MCF7 [21]": {"tested_on": "MCF7", "assay": "Induction of apoptosis in human MCF7 cells assessed as viable cells at 50 uM after 48 hrs by Annexin V-FITC/propidium iodide staining-based flow cytometric analysis (reference value: 87.9%)", "conditions": "MCF7, 48 h, read-out: Activity"}, "MCF7 [22]": {"tested_on": "MCF7", "assay": "Induction of apoptosis in human MCF7 cells assessed as viable cells at 5 uM after 6 hrs by Annexin V-FITC/propidium iodide staining-based flow cytometric analysis (reference value: 92.8%)", "conditions": "MCF7, 6 h, read-out: Activity"}, "MCF7 [23]": {"tested_on": "MCF7", "assay": "Induction of apoptosis in human MCF7 cells assessed as necrotic cells at 10 uM after 24 hrs by Annexin V-FITC/propidium iodide staining-based flow cytometric analysis (reference value: 0.1%)"}, "MCF7 [24]": {"tested_on": "MCF7", "assay": "Induction of apoptosis in human MCF7 cells assessed as early apoptotic cells at 50 uM after 48 hrs by Annexin V-FITC/propidium iodide staining-based flow cytometric analysis (reference value: 9.1%)", "in_short": "as §1"}, "MCF7 [25]": {"tested_on": "MCF7", "assay": "Induction of apoptosis in human MCF7 cells assessed as necrotic cells at 5 uM after 24 hrs by Annexin V-FITC/propidium iodide staining-based flow cytometric analysis (reference value: 0.2%)"}, "MCF7 [26]": {"tested_on": "MCF7", "assay": "Induction of apoptosis in human MCF7 cells assessed as late apoptotic cells at 50 uM after 6 hrs by Annexin V-FITC/propidium iodide staining-based flow cytometric analysis (reference value: 4.7%)", "in_short": "as §1"}, "MCF7 [27]": {"tested_on": "MCF7", "assay": "Induction of apoptosis in human MCF7 cells assessed as necrotic cells at 25 uM after 6 hrs by Annexin V-FITC/propidium iodide staining-based flow cytometric analysis (reference value: 0.5%)"}, "MCF7 [28]": {"tested_on": "MCF7", "assay": "Induction of apoptosis in human MCF7 cells assessed as necrotic cells at 1 uM after 24 hrs by Annexin V-FITC/propidium iodide staining-based flow cytometric analysis (reference value: 0.1%)"}, "MCF7 [29]": {"tested_on": "MCF7", "assay": "Induction of apoptosis in human MCF7 cells assessed as late apoptotic cells at 10 uM after 48 hrs by Annexin V-FITC/propidium iodide staining-based flow cytometric analysis (reference value: 2.8%)", "in_short": "as §1"}, "MCF7 [30]": {"tested_on": "MCF7", "assay": "Induction of apoptosis in human MCF7 cells assessed as necrotic cells at 5 uM after 6 hrs by Annexin V-FITC/propidium iodide staining-based flow cytometric analysis (reference value: 0.5%)"}},
  "note": "The source made the active and inactive calls. The calls are words filed in the database; no cut-off is given here.",
  "data": [
    {"smiles": "COc1cc([C@@H]2c3cc4c(cc3[C@@H](O[C@@H]3O[C@@H]5CO[C@@H](C)O[C@H]5[C@H](O)[C@H]3O)[C@H]3COC(=O)[C@H]23)OCO4)cc(OC)c1O", "note": "[ETOPOSIDE]", "values": [
      {"measurement": "Activity", "setting": "MCF7 [1]", "value": 1, "unit": "%"},
      {"measurement": "Activity", "setting": "MCF7 [2]", "value": 2.2, "unit": "%"},
      {"measurement": "Activity", "setting": "MCF7 [3]", "value": 6.8, "unit": "%"},
      {"measurement": "viability at 25 µM", "setting": "MCF7 [4]", "value": 90.6, "unit": "%"},
      {"measurement": "Activity", "setting": "MCF7 [5]", "value": 7.7, "unit": "%"},
      {"measurement": "viability at 10 µM", "setting": "MCF7 [6]", "value": 20.7, "unit": "%"},
      {"measurement": "Activity", "setting": "MCF7 [7]", "value": 11.5, "unit": "%"},
      {"measurement": "Activity", "setting": "MCF7 [8]", "value": 0.834, "unit": "g"},
      {"measurement": "viability at 1 µM", "setting": "MCF7 [9]", "value": 90.7, "unit": "%"},
      {"measurement": "Activity", "setting": "MCF7 [10]", "value": 19.7, "unit": "%"},
      {"measurement": "Activity", "setting": "MCF7 [11]", "value": 6.7, "unit": "%"},
      {"measurement": "Activity", "setting": "MCF7 [12]", "value": 9.1, "unit": "%"},
      {"measurement": "Activity", "setting": "MCF7 [13]", "value": 0.8, "unit": "%"},
      {"measurement": "Activity", "setting": "MCF7 [14]", "value": 60.5, "unit": "%"},
      {"measurement": "Activity", "setting": "MCF7 [15]", "value": 6.7, "unit": "%"},
      {"measurement": "Activity", "setting": "MCF7 [16]", "value": 1.9, "unit": "%"},
      {"measurement": "Activity", "setting": "MCF7 [17]", "value": 10.4, "unit": "%"},
      {"measurement": "Activity", "setting": "MCF7 [18]", "value": "Active"},
      {"measurement": "Activity", "setting": "MCF7 [19]", "value": 1.2, "unit": "%"},
      {"measurement": "Activity", "setting": "MCF7 [20]", "value": 7.6, "unit": "%"},
      {"measurement": "viability at 50 µM", "setting": "MCF7 [21]", "value": 29.8, "unit": "%"},
      {"measurement": "viability at 5 µM", "setting": "MCF7 [22]", "value": 89.7, "unit": "%"},
      {"measurement": "Activity", "setting": "MCF7 [23]", "value": 1.4, "unit": "%"},
      {"measurement": "Activity", "setting": "MCF7 [24]", "value": 57, "unit": "%"},
      {"measurement": "Activity", "setting": "MCF7 [25]", "value": 0.6, "unit": "%"},
      {"measurement": "Activity", "setting": "MCF7 [26]", "value": 4.6, "unit": "%"},
      {"measurement": "Activity", "setting": "MCF7 [27]", "value": 0.8, "unit": "%"},
      {"measurement": "Activity", "setting": "MCF7 [28]", "value": 0.2, "unit": "%"},
      {"measurement": "Activity", "setting": "MCF7 [29]", "value": 17.5, "unit": "%"},
      {"measurement": "Activity", "setting": "MCF7 [30]", "value": 0.6, "unit": "%"}
    ]}
  ]
}
